Six molecules from paper PMC7203693 (ACS Omega, 2020) can be followed below.

In series [1] the test system is AD model rats. In words: HE staining of hippocampus CA3 region of AD model rats. The series is classed as in vivo. The conditions noted are these: AD rats, 5, 10, and 20 mg/kg.
The next series relates to Aβ1-42. Description: Immunohistochemistry for Aβ1-42 in hippocampus of AD model rats. It is filed as in vivo. The conditions noted are these: AD rats, 10, 20 mg/kg, compared with the model group (p < 0.05). In outline:
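Hippocampal sections from five rats: endogenous peroxidase blocked, 5% normal goat serum in 0.3% Triton/PBS, rabbit anti-Aβ1-42 (1:300) overnight at 4 °C, biotinylated goat anti-rabbit (1:500) 1 h at room temperature, then DAB for 10 min.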

Series [2] concerns AD model rats. In words: Bielschowsky silver staining of hippocampus of AD model rats. It is filed as in vivo. Particulars: AD rats, 10, 20 mg/kg, versus AD model group. The method, boiled down: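 SD rats (8 weeks, 280 ± 10 g) got bilateral hippocampal Aβ25-35 (10 μg in 2 μL, pre-aggregated 4 days at 37 °C); sham rats got saline. Formalin-fixed paraffin coronal sections (40 μm) were stained by modified Bielschowsky silver (20% AgNO3, ammoniacal silver), and positive neurons were counted at 10 × 40.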

In series [3] the test system is AD model rats. Description: Open-field test in Aβ25-35-induced AD model rats. The series is classed as in vivo. The conditions noted are these: for total distance moved in open field: AD rats, Aβ model group 17.34 ± 3.88. The method, boiled down:
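After 1 h acclimation, each rat explored a dimly lit 100 × 100 × 50 cm box for 2 min, with 70% ethanol cleaning between trials. Video gave total distance and central-zone time. Mean ± SEM, t-test.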

The next series concerns PC12 cells. In words: Cytotoxicity in PC12 cells. It is filed as cell-based. The conditions noted are these: 10 μM, 24 h. In outline:
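PC12 cells were grown in DMEM with 10% FBS and penicillin/streptomycin (37 °C, 5% CO2), seeded at 10⁵/well and left 24 h. Test compound (DMSO stock diluted in medium) was given at 10 μM for 24 h, with edaravone as positive control. MTT was added for 2 h, formazan was dissolved in DMSO, and absorbance was read at 490 nm.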

A further series deals with AChE (Homo sapiens, UniProt P22303). Description: biochemical.
The subject of series [4] is AD model rats. Description: Nissl staining of hippocampal CA1 region of AD model rats. The series is classed as in vivo. Particulars: 10 and 20 mg/kg groups. The method, boiled down:
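Brains were paraformaldehyde-postfixed and cryoprotected in 30% sucrose. Frozen 25 μm hippocampal sections were stained with 2% cresyl violet for 5 min. Necrotic CA1 cells were counted by light microscopy (n = 5 rats/group, three sections per rat).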

The subject of series [5] is AD model rats. Description: Morris water maze in Aβ25-35-induced AD model rats. It is filed as in vivo. Particulars: compared to the model rats (p < 0.05). The method, boiled down: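 Pool 180 cm wide, water at 25 ± 1 °C, hidden platform 2 cm submerged. Training: four 2-min trials daily (30 min apart) for 5 days. Escape latency and swim path were video-tracked. Probe trial: platform removed, 2-min swim, crossings counted. Mean ± SEM, t-test.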

For the next series, the system named is ICR mice. Description: Acute oral toxicity test in mice. The conditions noted are these: for deaths: 10 animals; for deaths / death rate: 14 day. The series is classed as in vivo. In outline: (§1)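 ICR mice (18–22 g, half male, half female), seven groups of 10. Single oral gavage of 1310, 1638, 2048, 2560, 3200 or 4000 mg/kg, suspended in 0.5% carboxymethyl cellulose; the control group received vehicle. General behaviour, toxicity signs and mortality were followed for 14 days. LD50 was estimated by log-probit regression of mortality.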

Series [6] is described as follows: Acute oral toxicity test in mice. It is filed as in vivo. The conditions noted are these: both, ICR, mouse, in vivo, po. In outline:
as §1

Where [7] appears, read: mice, single oral dose 1310 mg/kg.
Where [8] appears, read: mice, single oral dose 1638 mg/kg.
[9] abbreviates: mice, single oral dose 2048 mg/kg.
Where [10] appears, read: mice, single oral dose 2560 mg/kg.
The mark [11] stands for this setting: mice, single oral dose 3200 mg/kg.
Where [12] appears, read: mice, single oral dose 4000 mg/kg.

Chain of AChE (P22303 32-614): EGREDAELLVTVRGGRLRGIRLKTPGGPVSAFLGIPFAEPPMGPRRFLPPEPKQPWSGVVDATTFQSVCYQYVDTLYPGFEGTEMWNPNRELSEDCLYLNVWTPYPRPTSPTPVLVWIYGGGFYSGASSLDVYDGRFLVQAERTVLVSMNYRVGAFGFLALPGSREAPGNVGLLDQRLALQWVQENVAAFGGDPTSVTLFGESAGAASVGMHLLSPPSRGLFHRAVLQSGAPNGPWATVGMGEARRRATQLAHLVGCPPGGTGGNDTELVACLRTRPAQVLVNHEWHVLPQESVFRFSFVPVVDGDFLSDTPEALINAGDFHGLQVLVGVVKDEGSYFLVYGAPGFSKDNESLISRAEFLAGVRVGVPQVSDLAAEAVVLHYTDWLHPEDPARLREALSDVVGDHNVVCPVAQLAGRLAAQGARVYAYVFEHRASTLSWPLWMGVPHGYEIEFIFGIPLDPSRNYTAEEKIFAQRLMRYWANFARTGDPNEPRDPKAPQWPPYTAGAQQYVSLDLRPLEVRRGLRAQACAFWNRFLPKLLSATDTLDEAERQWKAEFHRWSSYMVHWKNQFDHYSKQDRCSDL

A word on the IC50: it is the midpoint of a concentration-inhibition curve. Low values mean higher potency, high ones lower potency. A word on the LD50: it is the dose expected to kill half of the subjects tested. As to `COc1c(OC(=O)N(C)c2ccccc2)cc2oc3cc4c(c(O)c3c(=O)c2c1CC=C(C)C)C=CC(C)(C)O4` [AMG-1, 5-Hydroxy-8-methoxy-2,2-dimethyl-7-(3-methylbut-2-en-1-yl)-6-oxo-2,6-dihydropyrano[3,2-b]xanthen-9-yl methyl(phenyl)carbamate], the “pyramidal cell morphology and density, hippocampus CA3 (HE staining)” value with AD model rats [1] was “better cell morphology and density than those in the model group”. For the same molecule, in the series on Aβ1-42, the “expression of Aβ1-42 in hippocampus (immunohistochemistry)” value is reported as “significantly reduced expression”. Also, in the series on AD model rats [2], the “number of senile plaques in hippocampus (silver staining)” value is recorded as “less”. Moreover, the “time spent in the central zone in open field” value in the series on AD model rats [3] (AD rats, 5, 10, 20 mg/kg oral 30 days, compared to the Aβ model group) is “dose-dependent increase”. In addition, the “total distance moved in open field” value in the series with AD model rats [3] (AMG-1 20 mg/kg oral once daily 30 days) is 28.55 ± 6.87 m. For the same molecule, the “inhibition ratio (cytotoxic effect, cell proliferation)” value (“inhibition ratio” below) in the series with PC12 cells turned out to be 7.2%. At AChE, this molecule gave a concentration for half-maximal inhibition (IC50) of 52.6 ± 11.3 µM. Also, in the series with AD model rats [4], the “neuronal damage in hippocampal CA1 (Nissl staining)” value was “significantly attenuated”. In addition, in the series on AD model rats [5] (probe trial), the “time in the target quadrant” value is listed as “significantly more time”. The “time to reach the place of the removed platform” value in the series on AD model rats [5] (probe trial) is listed as “significantly less time”. In addition, in the series with AD model rats [5] (retention phase), the “escape latency in Morris water maze” value is reported as “significant improvements”. Also, the “total distance traveled in Morris water maze” value in the series on AD model rats [5] (retention phase) is on record as “significant improvements”. Besides, in the series on ICR mice (level of 20 mg/kg or less), the “toxicity at the dose for administration” value is “no obvious toxicity”. The signs of toxicity result with ICR mice (mice, acute oral toxicity experiment period) is “messy furs and loose gray stool around the anus”. For the same molecule, the “time found dead after administration” value in the series with ICR mice (mice, highest dosed group 4000 mg/kg oral) fell in the range of 16 to 48 h. The deaths in the series on ICR mice (setting [7]) was 0; with ICR mice (setting [8]), 1; in the series on ICR mice (setting [9]) it was 4; in the series with ICR mice (setting [10]) it was 6; with ICR mice (setting [11]) it was 7; in the series with ICR mice (setting [12]), 9. For the same molecule, the death rate is 0% in the series with ICR mice (setting [7]); 10% with ICR mice (setting [8]); 40% in the series on ICR mice (setting [9]); 60% with ICR mice (setting [10]); 70% with ICR mice (setting [11]); 90% in the series on ICR mice (setting [12]). The same molecule returned an LD50 at 14 day in series [6] of 2470 mg/kg.

For `CCN(C(=O)Oc1cc2oc3cc4c(c(O)c3c(=O)c2c(CC=C(C)C)c1OC)C=CC(C)(C)O4)c1ccccc1` [AMG-2, 5-Hydroxy-8-methoxy-2,2-dimethyl-7-(3-methylbut-2-en-1-yl)-6-oxo-2,6-dihydropyrano[3,2-b]xanthen-9-yl ethyl(phenyl)carbamate], the “inhibition ratio” value in the series on PC12 cells worked out at 6.7%. Further, the IC50 on AChE was found to be 35.1 ± 9.38 µM.

As to `COc1c(OC(=O)N(C)c2ccccc2C)cc2oc3cc4c(c(O)c3c(=O)c2c1CC=C(C)C)C=CC(C)(C)O4` [AMG-3, 5-Hydroxy-8-methoxy-2,2-dimethyl-7-(3-methylbut-2-en-1-yl)-6-oxo-2,6-dihydropyrano[3,2-b]xanthen-9-yl methyl(o-tolyl)carbamate], in the series with PC12 cells, the “inhibition ratio” value is on record as 5.9%. On AChE, half-maximal inhibition (IC50) required 32.9 ± 7.78 µM.

As to `COc1cc2c(cc1OC)C(=O)C(CC1CCN(Cc3ccccc3)CC1)C2` (stereo not drawn) [donepezil, reference compound], the “total distance moved in open field” value with AD model rats [3] (donepezil 1 mg/kg oral once daily 30 days) is 31.37 ± 7.14 m.

For the molecule `CC1=NN(c2ccccc2)C(=O)C1` [edaravone, reference compound], the “inhibition ratio” value in the series on PC12 cells is 0%.

Turning to `COc1c(O)cc2oc3cc(O)c(CC=C(C)C)c(O)c3c(=O)c2c1CC=C(C)C` [α-M, 1,3,6-trihydroxy-7-methoxy-2,8-bis(3-methylbut-2-en-1-yl)-9H-xanthen-9-one, reference compound], the “inhibition ratio” value with PC12 cells worked out at 73.1%. Moreover, the IC50 against AChE turned out to be 34.3 ± 6.06 µM.
